Experimental data published in ChEMBL document CHEMBL3091404, “Isoquinoline derivatives as potent CRTH2 antagonists: design, synthesis and SAR” (Bioorg Med Chem, 2013).

Columns and labels:
[1] = molecular target: T1, Prostaglandin D2 receptor 2 (Homo sapiens, UniProt Q9Y5Y4); test: Antagonist activity at human CRTH2 transfected in human KB8 cells assessed as inhibition of PGD2-induced increase in intracellular Ca2+ by fluo-4AM dye-based assay; format: functional, cell-based
T1 sequence (Q9Y5Y4 whole entry): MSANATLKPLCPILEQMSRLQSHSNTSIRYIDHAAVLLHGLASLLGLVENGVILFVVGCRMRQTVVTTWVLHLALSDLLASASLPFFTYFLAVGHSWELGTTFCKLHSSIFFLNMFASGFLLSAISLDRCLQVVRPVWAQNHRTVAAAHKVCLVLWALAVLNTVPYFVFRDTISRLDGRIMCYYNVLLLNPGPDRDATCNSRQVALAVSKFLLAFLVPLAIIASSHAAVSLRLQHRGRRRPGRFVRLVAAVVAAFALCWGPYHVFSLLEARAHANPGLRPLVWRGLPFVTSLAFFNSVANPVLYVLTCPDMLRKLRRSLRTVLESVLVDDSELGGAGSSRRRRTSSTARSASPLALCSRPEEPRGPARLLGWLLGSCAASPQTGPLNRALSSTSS
Summary of the method: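 Cells loaded with 1 µM Fluo-4 AM for 30 min at 37 °C in the dark, washed, resuspended in HBSS with 10 mM HEPES pH 7.3 and 1 mM CaCl₂ (2 × 10⁵ cells/100 µl). Compound added with 100 nM PGD₂; [Ca²⁺]i rise read on FDSS6000. IC₅₀ from ten-point half-log concentration–response curves, mean of two or more independent experiments.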

[2] = molecular target: T1, Prostaglandin D2 receptor 2; test: Displacement of [3H]PGD2 from human CRTH2 transfected in CHO cells by liquid scintillation counting analysis; format: cell-based
Summary of the method: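 Transfected cells washed and suspended in HBSS with 10 mM HEPES pH 7.3 (2 × 10⁵ cells/100 µl), incubated with 5 nM ³H-PGD₂ for 60 min on ice. Vacuum filtration through GF/C glass fiber filters, four washes with ice-cold PBS containing 0.1% BSA. IC₅₀ from ten-point half-log concentration–response curves, mean of two or more independent experiments.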

[3] = Antagonist activity at CRTH2 in human TH2 cells assessed as inhibition of PGD2-induced chemotaxis after 1 hr by hemocytometry

SMILES	IC50 [1] [nM]	IC50 [2] [nM]	IC50 [3] [nM]
O=C(O)Cc1cnc(C(=O)c2ccc(NC(=O)C3CCOCC3)cc2)c2ccccc12	> 1000	400	
O=C(O)Cc1cnc(C(=O)c2ccc(NCc3ccc(Cl)c(Cl)c3)cc2)c2ccccc12	43		
O=C(O)Cc1cnc(C(=O)c2ccc(NC(=O)c3cc4ccccc4[nH]3)cc2)c2ccccc12	4.2		
Cc1ccc(C(=O)Nc2ccc(C(=O)c3ncc(CC(=O)O)c4ccccc34)cc2)cc1	18	5.2	
O=C(O)Cc1cnc(C(=O)c2ccc(NC(=O)c3ccc4ccccc4c3)cc2)c2ccccc12	10		
O=C(O)Cc1cnc(C(=O)c2ccc(NC(=O)Cc3ccc(Cl)c(Cl)c3)cc2)c2ccccc12	30	15	
O=C(O)Cc1cnc(C(=O)c2ccc(NC(=O)c3ccc(Oc4ccccc4)cc3)cc2)c2ccccc12	120	14	
O=C(O)Cc1cnc(C(=O)c2ccc(NC(=O)C3CCCCC3)cc2)c2ccccc12	270		
O=C(O)Cc1cnc(C(=O)c2ccc(C(=O)NCCc3ccc(Cl)c(Cl)c3)cc2)c2ccccc12	18	3.7	
O=C(O)Cc1cnc(C(=O)c2ccc(OCCCc3ccc(Cl)cc3)cc2)c2ccccc12	85	11	
COc1ccc(C(=O)Nc2ccc(C(=O)c3ncc(CC(=O)O)c4ccccc34)cc2)cc1	17		
CN(C)c1ccc(C(=O)Nc2ccc(C(=O)c3ncc(CC(=O)O)c4ccccc34)cc2)cc1	13	6.2	
O=C(O)Cc1cnc(C(=O)c2ccc(C(=O)Nc3ccc(Cl)cc3)cc2)c2ccccc12	38	8.2	
O=C(O)Cc1cnc(C(=O)c2ccc(NC(=O)Nc3ccc(Cl)c(Cl)c3)cc2)c2ccccc12	36	13	
O=C(O)Cc1cnc(C(=O)c2ccc(OCCc3ccc(Cl)cc3)cc2)c2ccccc12	130	12	
O=C(O)Cc1cnc(C(=O)c2ccc(NC(=O)c3cccnn3)cc2)c2ccccc12	> 1000	322	
O=C(O)Cc1cnc(C(=O)c2ccc(NC(=O)c3ccncc3)cc2)c2ccccc12	> 1000		
O=C(O)Cc1cnc(C(=O)c2ccc(NC(=O)OCc3ccc(Cl)c(Cl)c3)cc2)c2ccccc12	5.2	6.7	
O=C(O)Cc1cnc(C(=O)c2ccc(NC(=O)c3cc4ccccc4o3)cc2)c2ccccc12	7.4	3.8	

SMILES	IC50 [1] [nM]	IC50 [2] [nM]	IC50 [3] [nM]
O=C(O)Cc1cnc(C(=O)c2ccc(NC(=O)CC34CC5CC(CC(C5)C3)C4)cc2)c2ccccc12	97	21	
O=C(O)Cc1cnc(C(=O)c2ccc(NC(=O)c3ccccn3)cc2)c2ccccc12		48	
CC(C)(C(=O)O)c1cnc(C(=O)c2ccc(C(=O)NCCc3ccc(Cl)cc3)cc2)c2ccccc12	> 1000		
O=C(O)Cc1cnc(C(=O)c2ccc(NC(=O)c3ccc(OC(F)(F)F)cc3)cc2)c2ccccc12	8.7	11	
O=C(O)Cc1cnc(C(=O)c2ccc(NC(=O)c3ccc(Cl)c(Cl)c3)cc2)c2ccccc12	13		23
O=C(O)Cc1cnc(C(=O)c2ccc(NC(=O)c3ccc(-c4ccccc4)cc3)cc2)c2ccccc12	14	18	
O=C(O)Cc1cnc(C(=O)c2ccc(C(=O)NCCc3ccc(Cl)cc3)cc2)c2ccccc12	12		
O=C(O)Cc1cnc(C(=O)c2ccc(NC(=O)c3ccc(Cl)cc3)cc2)c2ccccc12	9.1		
O=C(O)Cc1cnc(C(=O)c2ccc(NC(=O)CC3CCCCC3)cc2)c2ccccc12	220	20	
O=C(O)Cc1cnc(C(=O)c2ccc(NC(=O)c3ccccc3Cl)cc2)c2ccccc12	> 1000		
O=C(O)Cc1cnc(C(=O)c2ccc(C(=O)Nc3ccc(Cl)c(Cl)c3)cc2)c2ccccc12	13		
N#Cc1ccc(C(=O)Nc2ccc(C(=O)c3ncc(CC(=O)O)c4ccccc34)cc2)cc1	> 1000	7.8	
O=C(O)COc1cnc(C(=O)c2ccc(C(=O)NCCc3ccc(Cl)cc3)cc2)c2ccccc12	100		
O=C(O)Cc1cnc(C(=O)c2ccc(NC(=O)c3ccc([N+](=O)[O-])cc3)cc2)c2ccccc12	28	9.9	
O=C(O)Cc1cnc(C(=O)c2ccc(NC(=O)c3cscn3)cc2)c2ccccc12	> 1000	67	
O=C(O)Cc1cnc(C(=O)c2ccc(NC(=O)CCc3ccc(Cl)c(Cl)c3)cc2)c2ccccc12	18		
O=C(O)Cc1cnc(C(=O)c2ccc(NC(=O)c3cccc(Cl)c3)cc2)c2ccccc12	9.7		
O=C(O)Cc1cnc(C(=O)c2ccc(NC(=O)c3cccc4ccccc34)cc2)c2ccccc12	350	31	
O=C(O)Cc1cnc(C(=O)c2ccc(NC(=O)C3CC3)cc2)c2ccccc12		50	
